A short description of this assay: Normalized percent cleavage of DNA from cleavage reactions (20 h) containing 100 μM compound and 50 μM (bp) supercoiled DNA at pH 9.0 in 20 mM TRIS buffer. In a few lines: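 Supercoiled ΦX174 DNA (50 μM bp) incubated with 100 μM compound in 20 mM TRIS, pH 9, for 20 h at 37 °C. Relaxed circular (Form II) and linear (Form III) DNA resolved on agarose gel and expressed as normalized percent cleavage. Mean ± SD over separate determinations.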

In the case of `C#CC[n+]1c(C#Cc2ccccc2)sc2ccccc21`, the DNA cleavage turned out to be 40%.

Molecule `C#CC[n+]1c(C#Cc2ccc(C)cc2)sc2ccccc21` yielded a DNA cleavage of 42%.

`C[n+]1c(C#Cc2ccccc2)sc2ccccc21` showed a DNA cleavage of 48%.

`C#CC[n+]1c(C#C[Si](C)(C)C)sc2ccccc21` registered a DNA cleavage of 33%.

Molecule `C(#Cc1nc2ccccc2s1)c1ccccc1` came in with a DNA cleavage of 0%.

`C#CC[n+]1c(C#C[Si](C(C)C)(C(C)C)C(C)C)sc2ccccc21` had a DNA cleavage of 7%.

(Values after ChEMBL document CHEMBL1133845, “N-propargyl-2-alkynylbenzothiazolium aza-enediynes: role of the 2-alkynylbenzothiazolium functionality in DNA cleavage” (Bioorg Med Chem Lett, 2001).)
